Results from ChEMBL document CHEMBL1121966, “(2R*,3S*)-1-[125I]Iodo-2,3-bis(4-hydroxyphenyl)pentane ([125I]iodonorhexestrol) and (2R*,3S*)-1-[77Br]Bromo-2,3-bis(4-hydroxyphenyl)pentane ([77Br]bromonorhexestrol), two gamma-emitting estrogens that show receptor-mediated uptake by target tissues in vivo” (1982).
“And” between values parts separate entries of the source, which are not always exact repeats. Equal entries are not always repeated.

What was measured:
[1] = Muscle/blood distribution ratio was determined in immature female rats at 1 hr; type: functional
Outline: (§1)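 Immature (25-day, ca. 50 g) Sprague-Dawley female rats received an iv injection (jugular or tail vein) of HPLC-purified tracer in ethanol plus 0.9% NaCl/rat serum 1:1. Doses were 2 μCi [125I]iodo tracer (≤15 pmol), or 2 μCi [77Br]bromo tracer (≤1.25 pmol) with 2 μCi 16α-[125I]iodoestradiol. Animals were killed at 1 h; blood and tissues were weighed and γ-counted. Blocking: coinjected unlabeled estradiol, 9 μg (iodo) or 18 μg (bromo). Mean ± SD.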

[2] = Esophagus/blood distribution ratio was determined in immature female rats at 1 hr; type: functional; outline: as §1
[3] = species: Rattus norvegicus; assay: Percent injected dose per gram Ovaries at 6 hr; type: functional
Outline: (§2)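 Dual-label study in immature 25-day female Sprague-Dawley rats (ca. 50 g). Each received 2 μCi [77Br]bromo tracer (≤1.25 pmol/dose) and 2 μCi 16α-[125I]iodoestradiol (2 pmol/dose) by tail or jugular vein, in ethanol diluted with saline/rat serum 1:1. Rats were killed at 3 or 6 h; blood and 11 tissues were weighed and counted. Five rats per time point; mean ± SD.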

[4] = species: Rattus norvegicus; assay: Percent injected dose per gram Muscle at 6 hr; type: functional; outline: as §2
[5] = species: Rattus norvegicus; assay: Percent injected dose per gram esophagus at 3h; type: functional; outline: as §2
[6] = Uptake ratio was measured with 16-alpha-[125I]-iodo-17-beta-estradiol in immature rats at 6 hr; type: functional
Outline: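 Immature (25 day, ca. 50 g) female Sprague-Dawley rats received iv (jugular or tail vein) 2 μCi each of the 77Br ligand (≤1.25 pmol/dose) and 16α-[125I]iodoestradiol (2 pmol/dose), in ethanol plus 0.9% NaCl/rat serum 1:1. Rats were killed at 3 or 6 h, five per time point. Blood and tissues were weighed and counted. The 77Br/125I ratio was calculated per rat and averaged. Nontarget was the mean of esophagus, spleen, lung and muscle.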

[7] = species: Rattus norvegicus; assay: Percent injected dose per gram blood at 3h; type: functional; outline: as §2
[8] = Spleen/blood distribution ratio was determined immature female rats at 3h; type: functional
Outline: (§3)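 Immature (25 day) female Sprague-Dawley rats (ca. 50 g) were dosed iv (jugular or tail vein) in ethanol plus 0.9% NaCl/rat serum (1:1). Doses were 2 μCi of [125I]iodonorhexestrol (≤15 pmol/dose), or 2 μCi each of [77Br]bromonorhexestrol (≤1.25 pmol/dose) and 16α-[125I]iodoestradiol (2 pmol/dose). Rats were killed at 1, 3 or 6 h; blood and tissues were weighed and γ-counted. Thyroid weight assumed 0.005 g/100 g body weight. Mean ± SD.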

[9] = species: Rattus norvegicus; assay: Percent injected dose per gram lung at 3h; type: functional; outline: as §3
[10] = Esophagus/blood distribution ratio was determined in immature female rats at 6 hr; type: functional; outline: as §2
[11] = Liver/blood distribution ratio was determined in immature female rats at 3h; type: functional; outline: as §2
[12] = Ovary/blood distribution ratio was determined in immature female rats at 3h; type: functional; outline: as §2
[13] = Uterus/blood distribution ratio was measured in immature female rats at 3h; type: functional; outline: as §3
[14] = Uterus/blood distribution ratio was measured in immature female rats at 6 hr; type: functional; outline: as §3
[15] = Spleen/blood distribution ratio was determined immature female rats at 1 hr; type: functional; outline: as §3
[16] = species: Rattus norvegicus; assay: Percent injected dose per gram spleen at 1 hr with unlabeled estradiol; type: functional
Outline: (§4)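 Same iv biodistribution in immature female rats, killed at 1 h, with unlabeled estradiol coinjected to block receptor uptake: 9 μg with [125I]iodonorhexestrol (3 rats), 18 μg with the [77Br]bromonorhexestrol/16α-[125I]iodoestradiol pair (5 rats). Tissue and blood radioactivity were counted as % injected dose/g and tissue-to-blood ratio.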

[17] = species: Rattus norvegicus; assay: Percent injected dose per gram spleen at 6 hr; type: functional; outline: as §3
[18] = species: Rattus norvegicus; assay: Percent injected dose per gram blood at 1 hr with unlabeled estradiol; type: functional; outline: as §1
[19] = species: Rattus norvegicus; assay: Percent injected dose per gram esophagus at 1 hr; type: functional; outline: as §1
[20] = species: Rattus norvegicus; assay: Percent injected dose per gram Uterus at 6 hr; type: functional; outline: as §2
[21] = species: Rattus norvegicus; assay: % compound injected per gram uterus at 6 hr; type: functional
[22] = Liver/blood distribution ratio was determined in immature female rats at 6 hr; type: functional; outline: as §2
[23] = species: Rattus norvegicus; assay: Percent injected dose per gram Uterus at 3h; type: functional; outline: as §2
[24] = Kidney/blood distribution ratio was determined in immature female rats at 6 hr; type: functional; outline: as §2
[25] = species: Rattus norvegicus; assay: Percent injected dose per gram Ovaries at 1 hr with unlabeled estradiol; type: functional; outline: as §1
[26] = species: Rattus norvegicus; assay: Percent injected dose per gram Muscle at 1 hr; type: functional; outline: as §1
[27] = species: Rattus norvegicus; assay: Percent injected dose per gram spleen at 3h; type: functional; outline: as §3
[28] = species: Rattus norvegicus; assay: Percent injected dose per gram thyroid at 3h; type: functional, Thyroid gland; outline: as §3
[29] = Ovary/blood distribution ratio was determined in immature female rats at 1 hr; type: functional; outline: as §1
[30] = species: Rattus norvegicus; assay: Percent injected dose per gram liver at 1 hr; type: functional; outline: as §3
[31] = species: Rattus norvegicus; assay: Percent injected dose per gram Ovaries at 3h; type: functional; outline: as §2
[32] = species: Rattus norvegicus; assay: Percent injected dose per gram Muscle at 3h; type: functional; outline: as §2
[33] = Tissue/blood distribution ratio was measured in immature female rats at 6 hr; type: functional; outline: as §3
[34] = Muscle/blood distribution ratio was determined in immature female rats at 6 hr; type: functional; outline: as §2
[35] = species: Rattus norvegicus; assay: Percent injected dose per gram thyroid at 1 hr with unlabeled estradiol; type: functional, Thyroid gland; outline: as §4
[36] = Ovary/blood distribution ratio was determined in immature female rats at 1 hr with unlabeled estradiol; type: functional; outline: as §1
[37] = species: Rattus norvegicus; assay: Percent injected dose per gram kidney at 3h; type: functional; outline: as §2
[38] = Uterus/blood distribution ratio was measured in immature female rats at 1 hr; type: functional; outline: as §3
[39] = Spleen/blood distribution ratio was determined immature female rats at 6 hr; type: functional; outline: as §3
[40] = Kidney/blood distribution ratio was determined in immature female rats at 3h; type: functional; outline: as §2
[41] = Ovary/blood distribution ratio was determined in immature female rats at 6 hr; type: functional; outline: as §2
[42] = species: Rattus norvegicus; assay: Percent injected dose per gram kidney at 1 hr; type: functional; outline: as §1
[43] = species: Rattus norvegicus; assay: Percent injected dose per gram thyroid at 6 hr; type: functional, Thyroid gland; outline: as §3
[44] = Muscle/blood distribution ratio was determined in immature female rats at 3h; type: functional; outline: as §2
[45] = Kidney/blood distribution ratio was determined in immature female rats at 1 hr; type: functional; outline: as §1
[46] = Tissue/blood distribution ratio was measured in immature female rats at 3h; type: functional; outline: as §3
[47] = Lung/blood distribution ratio was determined in immature female rats at 3h; type: functional; outline: as §2
[48] = Tissue/blood distribution ratio was measured in immature female rats at 1 hr; type: functional; outline: as §3
[49] = Thyroid/blood distribution ratio was determined in immature female rats at 3h; type: functional; outline: as §3
[50] = Lung/blood distribution ratio was determined in immature female rats at 6 hr; type: functional; outline: as §2
[51] = Tissue/blood distribution ratio was measured in immature female rats at 1h, unlabeled estradiol (18 microg) coinjected; type: functional
Outline: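 Immature female rats given iv [77Br]bromonorhexestrol with 16α-[125I]iodoestradiol (2 μCi each) plus 18 μg unlabeled estradiol coinjected; killed at 1 h. Tissue and blood were weighed and counted, and tissue-to-blood radioactivity ratios were computed; 5 animals, mean ± SD.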

[52] = Liver/blood distribution ratio was determined in immature female rats at 1 hr; type: functional; outline: as §1
[53] = Esophagus/blood distribution ratio was determined in immature female rats at 1 hr with unlabeled estradiol; type: functional; outline: as §1
[54] = species: Rattus norvegicus; assay: Percent injected dose per gram Uterus at 1 hr; type: functional; outline: as §1
[55] = species: Rattus norvegicus; assay: Percent injected dose per gram kidney at 6 hr; type: functional; outline: as §2

Question: What does the source list for `CC[C@H](c1ccc(O)cc1)[C@@H](CBr)c1ccc(O)cc1`?
Answer: Ratio [1]: 0.48; Ratio [2]: 0.54; Injected dose [3]: 1.93%; Injected dose [4]: 0.35%; Injected dose [5]: 0.61%; Ratio [6]: 0.58 and 0.33%; Injected dose [7]: 1.24%; Ratio [8]: 0.48; Injected dose [9]: 0.95%; Ratio [10]: 0.5; Ratio [11]: 0.84; Ratio [12]: 1.23; Ratio [13]: 2.86; Ratio [14]: 2.51; Ratio [15]: 0.52; Injected dose [16]: 0.34%; Injected dose [17]: 0.69%; Injected dose [18]: 0.98%; Injected dose [19]: 0.38%; Injected dose [20]: 3.19%; Injected [21]: 3.19; Ratio [22]: 0.69; Injected dose [23]: 3.59%; Ratio [24]: 0.89; Injected dose [25]: 0.72%; Injected dose [26]: 0.29%; Injected dose [27]: 0.6%; Injected dose (g) [28]: 0.09%; Ratio [29]: 1.98; Injected dose [30]: 1.28%; Injected dose [31]: 1.28%; Injected dose [32]: 0.37%; Ratio [33]: 1; Ratio [34]: 0.26; Injected dose [35]: 0.25%; Ratio [36]: 0.74; Injected dose [37]: 0.84%; Ratio [38]: 4.49; Ratio [39]: 0.55; Ratio [40]: 0.76; Ratio [41]: 1.41; Injected dose [42]: 0.94%; Injected dose [43]: 0.18%; Ratio [44]: 0.29; Ratio [45]: 1.29; Ratio [46]: 1; Ratio [47]: 0.68; Ratio [48]: 1; Ratio [49]: 0.08; Ratio [50]: 0.76; Ratio [51]: 1; Ratio [52]: 1.69; Ratio [53]: 0.59; Injected dose [54]: 3.16%; Injected dose [55]: 0.9%
